In brackets after ≈: the same amount, converted by molar mass.

Data set [1] concerns Mycobacterium tuberculosis. The data set is described as follows: Antimycobacterial activity against Mycobacterium tuberculosis H37Rv assessed as bacterial growth inhibition. The class given is functional.
For another data set, the target named is CYP2C9 (Homo sapiens, UniProt P11712). The data set is described as follows: Inhibition of CYP2C9 (unknown origin) at 0.5 uM relative to control. The class given is ADME.
CYP2C9, sequence (P11712 whole entry): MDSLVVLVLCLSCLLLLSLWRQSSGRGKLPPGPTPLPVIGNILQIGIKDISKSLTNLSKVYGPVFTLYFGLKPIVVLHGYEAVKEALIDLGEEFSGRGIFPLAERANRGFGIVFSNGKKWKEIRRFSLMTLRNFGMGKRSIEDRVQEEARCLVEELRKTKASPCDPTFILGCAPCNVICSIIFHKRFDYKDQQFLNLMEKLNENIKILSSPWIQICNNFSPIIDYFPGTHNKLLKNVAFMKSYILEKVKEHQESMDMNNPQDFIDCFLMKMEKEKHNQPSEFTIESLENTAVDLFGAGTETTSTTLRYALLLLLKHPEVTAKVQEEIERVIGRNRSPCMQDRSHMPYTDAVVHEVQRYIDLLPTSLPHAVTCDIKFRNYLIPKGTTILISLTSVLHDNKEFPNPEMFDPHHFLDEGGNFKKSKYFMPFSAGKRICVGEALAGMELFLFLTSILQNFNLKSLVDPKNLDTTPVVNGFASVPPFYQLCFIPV
The next data set concerns Vero. The data set is described as follows: Cytotoxicity against African green monkey Vero cells assessed as reduction in cell viability. The class given is cell-based. To be noted: Chlorocebus sabaeus. The essentials:
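Vero cells exposed to the compounds; IC50 taken as the concentration inhibiting 50% of cell growth relative to an untreated control.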

For the next data set, the target named is Cytochrome P450 2C9 (Homo sapiens, UniProt P11712). The data set is described as follows: Inhibition of CYP2C9 (unknown origin). The data set is classed as ADME.
Cytochrome P450 2C9, sequence (P11712 whole entry): as above

As usually defined, the MIC90 is the lowest concentration that inhibits either 90% of growth or 90% of the strains tested, depending on the study. In the case of `Nc1ccc(S(=O)(=O)Nc2nc3ccccc3o2)cc1`, the MIC90 in data set [1] was above 32 µg/mL.

On to `CN(c1ccnn1-c1ccccc1)S(=O)(=O)c1ccc(N)cc1`, for which the MIC90 in data set [1] is above 32 µg/mL. Broadly, the inhibition is the change of the read-out against control, counted positive when it falls. In turn, `Cc1ccc(-c2ccc(-n3nccc3NS(=O)(=O)c3ccc(N)cc3)cc2)cc1` gave an inhibition at 0.5 µM at CYP2C9 of 2.2%. In addition, the MIC90 in data set [1] is 31 µg/mL (≈ 76.7 µM). For `Nc1ccc(S(=O)(=O)Nc2ccc3cnn(-c4ccccc4)c3c2)cc1`, the MIC90 in data set [1] is above 32 µg/mL. Molecule `Nc1ccc(S(=O)(=O)Nc2nc3ccccc3s2)cc1` displayed an inhibition at 0.5 µM against CYP2C9 of 4.8%. Besides, in data set [1], the MIC90 was 14.3 µg/mL (≈ 46.7 µM). For the molecule `Nc1ccc(S(=O)(=O)Nc2ccnn2-c2ccc([N+](=O)[O-])cc2)cc1`, in data set [1], the MIC90 was 10.3 µg/mL (≈ 28.7 µM). Regarding `Nc1ccc(S(=O)(=O)Nc2cc(-c3ccccc3)nn2-c2ccccc2)cc1`, the MIC90 in data set [1] is above 32 µg/mL. `Nc1ccc(S(=O)(=O)Nc2ccc3scnc3c2)cc1`: the MIC90 in data set [1] was above 32 µg/mL. Still for that read-out and setting: in the case of `CNc1ccc(S(=O)(=O)Nc2ccnn2-c2ccccc2)cc1` it was above 32 µg/mL; in that of `CC(C)(C)c1cc(NS(=O)(=O)c2ccc(N)cc2)n(-c2ccccc2)n1`, above 32 µg/mL. The same measure, in the same setting: with `Cc1ccc(C)c(-n2nccc2NS(=O)(=O)c2ccc(N)cc2)c1` the figure was above 32 µg/mL; with `Nc1ccc(S(=O)(=O)Nc2ccnn2-c2ccc(C(F)(F)F)cc2)cc1`, above 32 µg/mL.

For `O=C(c1ccc(S(=O)(=O)Nc2ccnn2-c2ccccc2)cc1)N1CCNCC1`, the MIC90 in data set [1] is above 32 µg/mL. For the molecule `Nc1ccc(S(=O)(=O)Nc2nc3ccc(-c4ccccc4)cc3s2)cc1`, the MIC90 in data set [1] was above 32 µg/mL. The same measure, in the same setting: with `Nc1ccc(S(=O)(=O)Nc2ccnn2-c2ccc(-c3ccccc3)cc2)cc1` the figure was above 32 µg/mL. `O=C(c1ccc(S(=O)(=O)Nc2ccnn2-c2ccccc2)cc1)N1CCCCC1` returned an inhibition at 0.5 µM against CYP2C9 of 0.2%. In addition, the MIC90 in data set [1] stood at 30.1 µg/mL (≈ 73.4 µM). For `COc1ccc(-c2ccc(-n3nccc3NS(=O)(=O)c3ccc(N)cc3)cc2)cc1`, the MIC90 in data set [1] is above 32 µg/mL. On the same count and under the same terms, in the case of `COc1ccc(-c2ccc3nc(NS(=O)(=O)c4ccc(N)cc4)sc3c2)cc1` it was above 32 µg/mL; in that of `O=S(=O)(Nc1ccnn1-c1ccccc1)c1ccc(N2CCCCC2)cc1`, above 32 µg/mL.

Consider `CC(=O)Nc1ccc(S(=O)(=O)Nc2ccnn2-c2ccccc2)cc1`, for which the MIC90 in data set [1] is above 32 µg/mL. For `Nc1ccc(S(=O)(=O)Nc2ccnn2Cc2ccccc2)cc1`, the MIC90 in data set [1] was above 32 µg/mL.

As to `Nc1ccc(S(=O)(=O)Nc2ccnn2-c2ccccc2)cc1F`, in data set [1], the MIC90 is above 32 µg/mL.

Consider `Cc1cccc(-n2nccc2NS(=O)(=O)c2ccc(N)cc2)c1`, for which, in data set [1], the MIC90 amounted to 12.2 µg/mL (≈ 37.2 µM).

Regarding `Nc1cccc(S(=O)(=O)Nc2ccnn2-c2ccccc2)c1`, the MIC90 in data set [1] is above 32 µg/mL. For the molecule `Nc1ccc(S(=O)(=O)Nc2ccnn2C2CCCCC2)cc1`, the MIC90 in data set [1] is above 32 µg/mL. Broadly, the IC50 is the point on the concentration scale where inhibition reaches its midpoint. As to `COc1ccc(-n2nccc2NS(=O)(=O)c2ccc(N)cc2)cc1`, the IC50 with Vero is above 64 µg/mL; against Cytochrome P450 2C9 it was 11.5 µM. Also, on CYP2C9, testing at 0.5 µM gave an inhibition of 9.1%. Moreover, the MIC90 in data set [1] stood at 5.69 µg/mL (≈ 16.5 µM). On to `Nc1ccc(S(=O)(=O)Nc2ccnn2-c2ccc(F)cc2)cc1`, for which the IC50 in the data set on Vero is above 64 µg/mL. At 0.5 µM the inhibition on CYP2C9 was 45.7%. The MIC90 in data set [1] was determined as 6.88 µg/mL (≈ 20.7 µM). For `O=C(c1ccc(S(=O)(=O)Nc2ccnn2-c2ccccc2)cc1)N1CCSCC1`, the MIC90 in data set [1] is above 32 µg/mL. Regarding `COc1cc(N)ccc1S(=O)(=O)Nc1ccnn1-c1ccccc1`, in data set [1], the MIC90 was above 32 µg/mL. The same measure, in the same setting: in the case of `Nc1ccc(S(=O)(=O)Nc2ccnn2-c2cccc(F)c2)cc1` it was 7.93 µg/mL (≈ 23.9 µM); in that of `Nc1ccc(-c2ccc(S(=O)(=O)Nc3ccnn3-c3ccccc3)cc2)cc1`, above 32 µg/mL; in that of `CCc1cc(NS(=O)(=O)c2ccc(N)cc2)n(-c2ccccc2)n1`, above 32 µg/mL. `Nc1ccc(S(=O)(=O)Nc2sccc2-c2ccccc2)cc1`: in data set [1], the MIC90 is above 32 µg/mL.

`Cc1ccc(-n2nccc2NS(=O)(=O)c2ccc(N)cc2)cc1`: in the data set on Vero, the half-inhibitory concentration (IC50) is above 64 µg/mL. This molecule also showed an inhibition at 0.5 µM at CYP2C9 of 52.3%. For the same molecule, the MIC90 in data set [1] was found to be 7.33 µg/mL (≈ 22.3 µM).

Consider `Nc1ccc(S(=O)(=O)Nc2ccnn2-c2ccc(Br)cc2)cc1`, for which the MIC90 in data set [1] was found to be 14.5 µg/mL (≈ 37 µM). On the same count and under the same terms, with `Nc1ccc(S(=O)(=O)Nc2ccnn2C2CCCC2)cc1` the figure was above 32 µg/mL; with `NNC(=O)c1ccncc1` [ISONIAZID], 0.02 µg/mL (≈ 0.146 µM). On to `Nc1ccc(S(=O)(=O)Nc2ccnn2-c2ccccc2)cc1` [SULFAPHENAZOLE], for which the IC50 in the data set with Vero was above 64 µg/mL. In addition, the inhibition at 0.5 µM at CYP2C9 came to 48.3%. The MIC90 in data set [1] came out at 5.51 µg/mL (≈ 17.5 µM). For `Cc1cc(NS(=O)(=O)c2ccc(N)cc2)n(-c2ccccc2)n1` [SULFAZAMET], at CYP2C9, 0.5 µM produced 45% inhibition. Besides, in data set [1], the MIC90 was 15.4 µg/mL (≈ 46.8 µM).

(Values after ChEMBL document CHEMBL4732257, “The optimization and characterization of functionalized sulfonamides derived from sulfaphenazole against Mycobacterium tuberculosis with reduced CYP 2C9 inhibition” (Bioorg Med Chem Lett, 2021).)
